From ChEMBL document CHEMBL1129067, “Dioxabicyclooctanyl naphthalenenitriles as nonredox 5-lipoxygenase inhibitors: structure-activity relationship study directed toward the improvement of metabolic stability” (J Med Chem, 1996)

Legend:
Homo sapiens [1] = species on record: Homo sapiens; experiment: Test inhibition of LTB4 production in human peripheral blood polymorphonuclear leukocytes (HPMN); assay type: functional
Procedure, shortened: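 LTB4 generation measured in human peripheral blood polymorphonuclear leukocytes. IC50 values are the mean of at least two independent determinations, though some values come from a single titration.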

Homo sapiens [2] = species on record: Homo sapiens; experiment: Compound was tested for the inhibition of LTB4 production in human whole blood (HWB); assay type: functional
Procedure, shortened: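 LTB4 generation measured in human whole blood. IC50 values are the mean of at least two independent titrations, though some values come from a single titration. Where more than two IC50 values were determined, the 95% confidence limits were within 90% of the mean.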

[3] = molecular target: T1, Polyunsaturated fatty acid 5-lipoxygenase (Homo sapiens, UniProt P09917); experiment: Potency to inhibit oxidation of arachidonic acid by recombinant human 5-lipoxygenase
T1 sequence (P09917 whole entry): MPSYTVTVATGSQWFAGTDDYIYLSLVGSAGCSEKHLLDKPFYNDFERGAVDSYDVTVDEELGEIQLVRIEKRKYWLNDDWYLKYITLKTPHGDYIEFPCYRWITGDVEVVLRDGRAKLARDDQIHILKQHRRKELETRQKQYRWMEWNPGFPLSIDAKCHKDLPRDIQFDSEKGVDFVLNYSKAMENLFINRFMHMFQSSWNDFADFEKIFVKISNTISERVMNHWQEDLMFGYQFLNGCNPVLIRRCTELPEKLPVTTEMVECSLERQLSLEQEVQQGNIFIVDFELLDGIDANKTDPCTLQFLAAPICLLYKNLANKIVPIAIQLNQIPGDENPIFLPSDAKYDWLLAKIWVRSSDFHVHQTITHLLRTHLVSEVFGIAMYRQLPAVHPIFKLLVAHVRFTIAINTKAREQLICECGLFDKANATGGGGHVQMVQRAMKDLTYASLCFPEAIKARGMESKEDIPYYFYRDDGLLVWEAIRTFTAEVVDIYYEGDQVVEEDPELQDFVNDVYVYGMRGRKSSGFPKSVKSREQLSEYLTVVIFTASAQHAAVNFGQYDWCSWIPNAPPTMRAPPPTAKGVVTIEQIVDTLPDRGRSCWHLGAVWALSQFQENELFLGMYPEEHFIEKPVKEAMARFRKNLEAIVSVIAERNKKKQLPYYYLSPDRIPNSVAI

SMILES	IC50 (Homo sapiens [1]; Homo sapiens)	IC50 (Homo sapiens [2]; Homo sapiens, Blood)	IC50 [3]	IC50 (Homo sapiens [1])	IC50 (Homo sapiens [2])
COC(C)c1cc(-c2ccccc2)c2ccc(OCc3cccc(C4(O)CCOCC4)c3)cc2c1 (configuration not stated)	41 nM	> 1000 nM	1200 nM		
O=C1OCc2c1cc1cc(OCc3cccc(C4(O)CC5COC(C4)O5)c3)ccc1c2-c1ccoc1 (stereo in doubt; 3u)			140 nM	7 nM	
O=C1CC(O)(c2cccc(COc3ccc4c(-c5ccccc5)c5c(cc4c3)C(=O)OC5)c2)CCO1 (configuration not stated)	35 nM	> 3000 nM	390 nM		
CC1(C)OC(=O)c2cc3cc(OCc4cccc(C5(O)CCOCC5)c4)ccc3c(-c3ccccc3)c21	80 nM	> 3000 nM	> 6000 nM		
OC1(c2cccc(COc3ccc4c(-c5ccoc5)cc(-c5nc6ccccc6s5)cc4c3)c2)CCOCC1	> 62 nM		> 6000 nM		
CC(C)(O)c1cc(-c2ccccc2)c2ccc(OCc3cccc(C4(O)CCOCC4)c3)cc2c1	59 nM				
OC1(c2cccc(COc3ccc4c(-c5ccccc5)cc(-c5nn[nH]n5)cc4c3)c2)CCOCC1	> 700 nM	> 3000 nM	> 6000 nM		
O=C1OCc2c1cc1cc(OCc3cccc(C4(O)CC5COC(C4)O5)c3)ccc1c2-c1ccoc1 (stereo in doubt; 3v)			340 nM	21 nM	2100 nM
CCCCc1cc(C(=O)OC)cc2cc(OCc3cccc(C4(O)CCOCC4)c3)ccc12	15 nM		2200 nM		
CC(c1cc2ccccc2s1)N(O)C(N)=O (configuration not stated) [ZILEUTON]		2000 nM			
O=C1OCc2c1cc1cc(OCc3cccc(C4(O)CCOC(O)C4)c3)ccc1c2-c1ccccc1 (configuration not stated)	15 nM	1600 nM	810 nM		
O=C1OCc2c1cc1cc(OCc3cccc(C4(O)CCOCC4)c3)ccc1c2-c1ccccc1F	18 nM	1800 nM	360 nM		
CC1OC(=O)c2cc3cc(OCc4cccc(C5(O)CCOCC5)c4)ccc3c(-c3ccccc3)c21 (configuration not stated)	150 nM	> 3000 nM	1300 nM		
CC1(C)COC(c2cc(-c3ccoc3)c3ccc(OCc4cccc(C5(O)CCOCC5)c4)cc3c2)=N1	17 nM	2900 nM	190 nM		
O=C1OCc2c1cc1cc(OCc3cccc(C4(O)CCOCC4)c3)ccc1c2-c1ccc(Cl)cc1	26 nM	> 3000 nM	5500 nM		
CC(O)c1cc(-c2ccccc2)c2ccc(OCc3cccc(C4(O)CCOCC4)c3)cc2c1 (configuration not stated)	28 nM	675 nM	520 nM		
COC(=O)c1cc(Cc2ccccc2)c2ccc(OCc3cccc(C4(O)CCOCC4)c3)cc2c1	> 70 nM		> 6000 nM		
CCc1cc(-c2ccccc2)c2ccc(OCc3cccc(C4(O)CCOCC4)c3)cc2c1	10 nM	> 1000 nM	760 nM		
O=C1OCc2c1cc1cc(OCc3cccc(C4(O)CCOCC4)c3)ccc1c2-c1cccnc1	25 nM	1200 nM	720 nM		
O=C1OCc2c1cc1cc(OCc3cccc(C4(O)CCOCC4)c3)ccc1c2-c1ccccc1Cl	11 nM	1100 nM	380 nM		
O=C1OCc2c1cc1cc(OCc3cccc(C4(O)CC5C=CC(C4)O5)c3)ccc1c2-c1ccccc1 (configuration not stated)	27 nM	> 3000 nM	400 nM		
O=C(O)c1cc(-c2ccccc2)c2ccc(OCc3cccc(C4(O)CCOCC4)c3)cc2c1	190 nM				
Cn1nnnc1-c1cc(-c2ccccc2)c2ccc(OCc3cccc(C4(O)CCOCC4)c3)cc2c1	> 67 nM	> 10000 nM	3000 nM		
COC1(c2cc(F)cc(OCc3ccc4c(ccc(=O)n4C)c3)c2)CCOCC1 [ZD-2138]	10 nM	80 nM	330 nM		
O=C1OC(O)c2c1cc1cc(OCc3cccc(C4(O)CCOCC4)c3)ccc1c2-c1ccccc1 (configuration not stated)	> 700 nM	> 3000 nM	> 6000 nM		
COc1ccc(-c2c3c(cc4cc(OCc5cccc(C6(O)CCOCC6)c5)ccc24)C(=O)OC3)cc1	89 nM		6000 nM		
OC1(c2cccc(COc3ccc4c(-c5ccccc5)cc(Cn5ccnc5)cc4c3)c2)CCOCC1	40 nM		640 nM		

Second part, the molecule after the results:

IC50 (Homo sapiens [1]; Homo sapiens)	IC50 (Homo sapiens [2]; Homo sapiens, Blood)	IC50 [3]	IC50 (Homo sapiens [1])	IC50 (Homo sapiens [2])	SMILES
2 nM	75 nM	50 nM			OC1(c2cccc(COc3ccc4c(-c5ccoc5)cc(C5=NCCS5)cc4c3)c2)CCOCC1
6 nM	540 nM	240 nM			O=C1OCc2c1cc1cc(OCc3cccc(C4(O)CC5COC(C4)O5)c3)ccc1c2-c1ccccc1 (configuration not stated)
4 nM	310 nM	120 nM			Cn1nnc(-c2cc(-c3ccccc3)c3ccc(OCc4cccc(C5(O)CCOCC5)c4)cc3c2)n1
4 nM	200 nM	160 nM			COCc1cc(-c2ccccc2)c2ccc(OCc3cccc(C4(O)CCOCC4)c3)cc2c1
2 nM	130 nM	50 nM			O=C(c1cc(-c2ccoc2)c2ccc(OCc3cccc(C4(O)CCOCC4)c3)cc2c1)c1nccs1
7 nM	370 nM	120 nM			O=C(c1cccnc1)c1cc(-c2ccoc2)c2ccc(OCc3cccc(C4(O)CCOCC4)c3)cc2c1
2 nM	140 nM				O=C1OCc2c1cc1cc(OCc3cccc(C4(O)CCOCC4)c3)ccc1c2-c1ccccc1
2 nM	90 nM	130 nM			CC(=O)c1cc(-c2ccccc2)c2ccc(OCc3cccc(C4(O)CCOCC4)c3)cc2c1
2 nM	120 nM	23 nM			COC1CC(O)(c2cccc(COc3ccc4c(-c5ccccc5)c5c(cc4c3)C(=O)OC5)c2)CCO1 (configuration not stated)
8 nM	1000 nM	320 nM			O=C1OCc2c1cc1cc(OCc3cccc(C4(O)CC5CCC(C4)O5)c3)ccc1c2-c1ccccc1 (configuration not stated)
2 nM	50 nM	27 nM			O=C1OCc2c1cc1cc(OCc3cccc(C4(O)CCOCC4)c3)ccc1c2-c1ccsc1
3 nM	100 nM	120 nM			N#Cc1cc(-c2ccccc2)c2ccc(OCc3cccc(C4(O)CCOCC4)c3)cc2c1
2 nM	80 nM	80 nM			Cn1nnc(-c2cc(-c3ccoc3)c3ccc(OCc4cccc(C5(O)CCOCC5)c4)cc3c2)n1
3 nM	900 nM	180 nM			CC1CC(O)(c2cccc(COc3ccc4c(-c5ccccc5)c5c(cc4c3)C(=O)OC5)c2)CC(C)O1 (configuration not stated)
3 nM	150 nM	190 nM			N#Cc1cc(-c2ccoc2)c2ccc(OCc3cccc(C4(O)CC5COC(C4)O5)c3)cc2c1 (configuration not stated)
3 nM	410 nM	140 nM			O=C1OCc2c1cc1cc(OCc3cccc(C4(O)CCOCC4)c3)ccc1c2-c1ccc(F)cc1
2 nM	100 nM	26 nM			O=C1OCc2c1cc1cc(OCc3cccc(C4(O)CCOCC4)c3)ccc1c2-c1ccoc1
3 nM	50 nM	70 nM			OC1(c2cccc(COc3ccc4c(-c5ccoc5)cc(C5=NCCO5)cc4c3)c2)CCOCC1
9 nM		260 nM			OCc1cc(-c2ccccc2)c2ccc(OCc3cccc(C4(O)CCOCC4)c3)cc2c1
1 nM	660 nM	140 nM			OC1(c2cccc(COc3ccc4c(-c5ccoc5)cc(Cc5nccs5)cc4c3)c2)CCOCC1
3 nM	100 nM	70 nM			COC(=O)c1cc(-c2ccccc2)c2ccc(OCc3cccc(C4(O)CCOCC4)c3)cc2c1
4 nM	260 nM	80 nM			COc1cccc(-c2c3c(cc4cc(OCc5cccc(C6(O)CCOCC6)c5)ccc24)C(=O)OC3)c1
1 nM	200 nM	70 nM			O=C(c1ccccc1)c1cc(-c2ccoc2)c2ccc(OCc3cccc(C4(O)CCOCC4)c3)cc2c1
5 nM	450 nM	280 nM			O=C1OCc2c1cc1cc(OCc3cccc(C4(O)CCOCC4)c3)ccc1c2-c1ccco1
2 nM	10 nM	30 nM			N#Cc1cc(-c2ccoc2)c2ccc(OCc3cccc(C4(O)CCOCC4)c3)cc2c1
